These results are taken from ChEMBL document CHEMBL3627681, “Synthesis and biological evaluation of 1,3-diaryl pyrazole derivatives as potential antibacterial and anti-inflammatory agents” (2015).

In one test the test system is Mus musculus. The test is described as follows: Antiinflammatory activity in mouse assessed as inhibition of xylene-induced ear edema at 50 mg/kg, ip administered 30 mins before xylene challenge relative to control. Type of test: functional. In short, it runs like this: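 Mice received compound freshly dissolved in DMSO, 50 mg/kg ip at 0.05 mL/20 g body weight; vehicle controls got DMSO alone. After 30 min, 20 µL xylene was applied to the right ear. After a further 30 min, 7 mm plugs were cut from treated and untreated ears and edema taken as their weight difference. Result is % edema reduction versus vehicle controls.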

Another test concerns Salmonella typhimurium. The test is described as follows: Antibacterial activity against Salmonella typhimurium 2421 after 24 hrs by two-fold serial dilution method. Type of test: functional, Salmonella enterica subsp. enterica serovar Typhimurium. The conditions noted are these: Salmonella enterica, 2421, 24 h. An outline of the steps: (§1)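 Broth microdilution in Mueller-Hinton broth over final concentrations of 64–0.5. Bacteria were grown to mid-log phase and diluted 1000-fold, then inoculated at 10⁵ CFU/mL. Compounds were dissolved in DMSO, with final DMSO at most 0.05%. Plates were incubated 24 h at 37 °C and growth read as absorbance at 650 nm. MIC is the concentration giving complete growth inhibition. Three independent runs.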

Test [1] deals with Staphylococcus aureus. The test is described as follows: Antibacterial activity against Staphylococcus aureus 209 after 24 hrs by two-fold serial dilution method. Type of test: functional. The conditions noted are these: Staphylococcus aureus, 209, 24 h. In short, it runs like this:
(§2)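 Broth microdilution in Mueller-Hinton broth. Bacteria grown to mid-log phase, diluted 1000-fold, and inoculated at 10⁵ CFU/mL. Test compounds in DMSO, final DMSO not above 0.05%, final concentrations 64-0.5 µg/mL. Incubation 24 h at 37 °C, growth read as absorbance at 650 nm. MIC taken as the lowest concentration giving complete growth inhibition. Run three times.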

In test [2] the test system is Staphylococcus aureus. The test is described as follows: Antibacterial activity against methicillin-resistant Staphylococcus aureus CCARM 3167 after 24 hrs by two-fold serial dilution method. Type of test: functional. The conditions noted are these: CCARM 3167, 24 h. An outline of the steps: as §2
In test [3] the test system is Escherichia coli. Briefly: Antibacterial activity against Escherichia coli KCTC 1924 after 24 hrs by two-fold serial dilution method. It counts as functional. As to conditions: KCTC 1924, 24 h. In short, it runs like this: as §1
Test [4] has as its system Staphylococcus aureus. Briefly: Antibacterial activity against methicillin-resistant Staphylococcus aureus CCARM 3506 after 24 hrs by two-fold serial dilution method. Type of test: functional. The conditions noted are these: CCARM 3506, 24 h. In short, it runs like this: as §2
The next test deals with Streptococcus mutans. Briefly: Antibacterial activity against Streptococcus mutans 3065 after 24 hrs by two-fold serial dilution method. As to conditions: Streptococcus mutans, 3065, 24 h. Type of test: functional. In short, it runs like this: as §1
Test [5] has as its system Staphylococcus aureus. Briefly: Antibacterial activity against quinolone-resistant Staphylococcus aureus CCARM 3505 after 24 hrs by two-fold serial dilution method. As to conditions: CCARM 3505, 24 h. It counts as functional. In short, it runs like this:
as §2

Test [6] has as its system Staphylococcus aureus. Briefly: Antibacterial activity against Staphylococcus aureus 503 after 24 hrs by two-fold serial dilution method. Type of test: functional. As to conditions: Staphylococcus aureus, 503, 24 h. An outline of the steps:
as §2

Test [7] concerns Staphylococcus aureus. Briefly: Antibacterial activity against quinolone-resistant Staphylococcus aureus CCARM 3519 after 24 hrs by two-fold serial dilution method. It counts as functional. As to conditions: CCARM 3519, 24 h. An outline of the steps:
as §2

Test [8] has as its system Staphylococcus aureus. The test is described as follows: Antibacterial activity against Staphylococcus aureus RN4220 after 24 hrs by two-fold serial dilution method. Type of test: functional. The conditions noted are these: RN4220, 24 h. In short, it runs like this:
as §2

Test [9] deals with Escherichia coli. Briefly: Antibacterial activity against Escherichia coli CCARM 1356 after 24 hrs by two-fold serial dilution method. The conditions noted are these: CCARM 1356, 24 h. It counts as functional. An outline of the steps: as §1
For test [10], the system named is Pseudomonas aeruginosa. The test is described as follows: Antibacterial activity against Pseudomonas aeruginosa 2004 after 24 hrs by two-fold serial dilution method. Type of test: functional. As to conditions: Pseudomonas aeruginosa, 2004, 24 h. In short, it runs like this: as §1
In the next test the test system is Candida albicans. The test is described as follows: Antifungal activity against Candida albicans 7535 by two-fold serial dilution method. Type of test: functional.
In test [11] the test system is Pseudomonas aeruginosa. Briefly: Antibacterial activity against Pseudomonas aeruginosa 2742 after 24 hrs by two-fold serial dilution method. Type of test: functional. As to conditions: Pseudomonas aeruginosa, 2742, 24 h. An outline of the steps: as §1
In test [12] the test system is Escherichia coli. The test is described as follows: Ratio of moxifloxacin MIC to compound MIC for Escherichia coli CCARM 1356 after 24 hrs by two-fold serial dilution method. It counts as functional.

Converted amounts (≈) assume the structure as drawn.

One may read the inhibition in vivo as the relative decrease from the control value, in per cent. Usually MIC stands for the lowest concentration that inhibits growth of the organism. As for `N=C(N)N/N=C/c1cn(-c2ccc([N+](=O)[O-])cc2[N+](=O)[O-])nc1-c1ccccc1F`, the inhibition in vivo at 50 mg/kg in the test with Mus musculus is 87.2%. Further, the MIC is 16 µg/mL (≈ 38.8 µM) in the test with Salmonella typhimurium; 8 µg/mL (≈ 19.4 µM) against Staphylococcus aureus [1]; 8 µg/mL (≈ 19.4 µM) against Staphylococcus aureus [2]; 8 µg/mL (≈ 19.4 µM) in the test with Escherichia coli [3]; 4 µg/mL (≈ 9.7 µM) in the test on Staphylococcus aureus [4]; 16 µg/mL (≈ 38.8 µM) with Streptococcus mutans. Besides, the MIC in the test with Staphylococcus aureus [5] was 8 µg/mL (≈ 19.4 µM); with Staphylococcus aureus [6], 8 µg/mL (≈ 19.4 µM); in the test with Staphylococcus aureus [7], 8 µg/mL (≈ 19.4 µM); against Staphylococcus aureus [8], 8 µg/mL (≈ 19.4 µM); with Escherichia coli [9], 16 µg/mL (≈ 38.8 µM); against Pseudomonas aeruginosa [10], over 64 µg/mL. The MIC was 4 µg/mL (≈ 9.7 µM) in the test with Candida albicans and over 64 µg/mL against Pseudomonas aeruginosa [11].
As to `N=C(N)N/N=C/c1cn(-c2ccccc2)nc1-c1ccc(Br)cc1`, in the test with Mus musculus, the inhibition in vivo at 50 mg/kg was 42.8%. The minimal inhibitory concentration (MIC) is over 64 µg/mL with Salmonella typhimurium; 8 µg/mL (≈ 20.9 µM) in the test on Staphylococcus aureus [1]; 8 µg/mL (≈ 20.9 µM) with Staphylococcus aureus [2]; 8 µg/mL (≈ 20.9 µM) in the test on Escherichia coli [3]; 4 µg/mL (≈ 10.4 µM) in the test with Staphylococcus aureus [4]; over 64 µg/mL in the test on Streptococcus mutans. Further, the minimal inhibitory concentration (MIC) against Staphylococcus aureus [5] is 16 µg/mL (≈ 41.7 µM); against Staphylococcus aureus [6] it was 4 µg/mL (≈ 10.4 µM); against Staphylococcus aureus [7], 16 µg/mL (≈ 41.7 µM); against Staphylococcus aureus [8] it was 4 µg/mL (≈ 10.4 µM); with Escherichia coli [9] it was over 64 µg/mL; with Pseudomonas aeruginosa [10] it was over 64 µg/mL. Besides, the figures for the MIC in the test on Candida albicans and in the test with Pseudomonas aeruginosa [11] were 4 µg/mL (≈ 10.4 µM) and over 64 µg/mL, respectively.
As for `Cc1ccc(-c2nn(-c3ccc([N+](=O)[O-])cc3[N+](=O)[O-])cc2/C=N/NC(=O)c2ccco2)cc1`, the inhibition in vivo at 50 mg/kg in the test on Mus musculus is 36%. Besides, the MIC in the test with Salmonella typhimurium, in the test with Staphylococcus aureus [1], against Staphylococcus aureus [2], against Escherichia coli [3], against Staphylococcus aureus [4] and against Streptococcus mutans was over 64 µg/mL each time. Besides, the MIC in the test on Staphylococcus aureus [5], in the test on Staphylococcus aureus [6], against Staphylococcus aureus [7], against Staphylococcus aureus [8], against Escherichia coli [9] and in the test with Pseudomonas aeruginosa [10] was over 64 µg/mL in each case. In addition, the MIC against Candida albicans and with Pseudomonas aeruginosa [11] was over 64 µg/mL throughout.
Regarding `N=C(N)N/N=C/c1cn(-c2ccc([N+](=O)[O-])cc2[N+](=O)[O-])nc1-c1ccc(F)cc1`, the inhibition in vivo at 50 mg/kg in the test on Mus musculus was found to be 61.9%. The MIC amounted to 8 µg/mL (≈ 19.4 µM) with Salmonella typhimurium; 4 µg/mL (≈ 9.7 µM) with Staphylococcus aureus [1]; 4 µg/mL (≈ 9.7 µM) against Staphylococcus aureus [2]; 4 µg/mL (≈ 9.7 µM) in the test on Escherichia coli [3]; 4 µg/mL (≈ 9.7 µM) in the test with Staphylococcus aureus [4]; 8 µg/mL (≈ 19.4 µM) against Streptococcus mutans. Also, the MIC against Staphylococcus aureus [5] was 4 µg/mL (≈ 9.7 µM); in the test with Staphylococcus aureus [6], 4 µg/mL (≈ 9.7 µM); against Staphylococcus aureus [7], 4 µg/mL (≈ 9.7 µM); against Staphylococcus aureus [8], 4 µg/mL (≈ 9.7 µM); in the test with Escherichia coli [9] it was 8 µg/mL (≈ 19.4 µM); in the test with Pseudomonas aeruginosa [10] it was over 64 µg/mL. For the same molecule, the values for the MIC with Candida albicans and against Pseudomonas aeruginosa [11] were 2 µg/mL (≈ 4.85 µM) and over 64 µg/mL, respectively. The Ratio in the test on Escherichia coli [12] stood at 16.
As to `COc1ccc(-c2nn(-c3ccc([N+](=O)[O-])cc3[N+](=O)[O-])cc2/C=N/NC(=N)N)cc1`, the inhibition in vivo at 50 mg/kg in the test with Mus musculus was 86.5%. In addition, the MIC in the test with Salmonella typhimurium was 8 µg/mL (≈ 18.9 µM); in the test on Staphylococcus aureus [1], 4 µg/mL (≈ 9.43 µM); against Staphylococcus aureus [2], 4 µg/mL (≈ 9.43 µM); with Escherichia coli [3] it was 4 µg/mL (≈ 9.43 µM); in the test with Staphylococcus aureus [4] it was 2 µg/mL (≈ 4.71 µM); in the test with Streptococcus mutans, 8 µg/mL (≈ 18.9 µM). Also, the MIC in the test on Staphylococcus aureus [5] is 4 µg/mL (≈ 9.43 µM); against Staphylococcus aureus [6] it was 4 µg/mL (≈ 9.43 µM); against Staphylococcus aureus [7] it was 4 µg/mL (≈ 9.43 µM); in the test on Staphylococcus aureus [8], 4 µg/mL (≈ 9.43 µM); against Escherichia coli [9], 8 µg/mL (≈ 18.9 µM); with Pseudomonas aeruginosa [10] it was over 64 µg/mL. Moreover, the MIC in the test with Candida albicans is 2 µg/mL (≈ 4.71 µM); against Pseudomonas aeruginosa [11], over 64 µg/mL. Besides, in the test on Escherichia coli [12], the Ratio worked out at 16.
Turning to `N=C(N)N/N=C/c1cn(-c2ccccc2)nc1-c1ccc(Cl)cc1`, the inhibition in vivo at 50 mg/kg with Mus musculus was determined as 46%. Also, the MIC with Salmonella typhimurium, against Staphylococcus aureus [1], in the test with Staphylococcus aureus [2], against Escherichia coli [3], with Staphylococcus aureus [4] and against Streptococcus mutans was over 64 µg/mL throughout. In addition, the MIC against Staphylococcus aureus [5] was over 64 µg/mL; against Staphylococcus aureus [6] it was over 64 µg/mL; with Staphylococcus aureus [7], over 64 µg/mL; against Staphylococcus aureus [8], 16 µg/mL (≈ 47.2 µM); against Escherichia coli [9] it was over 64 µg/mL; in the test with Pseudomonas aeruginosa [10] it was over 64 µg/mL. Further, the MIC against Candida albicans and against Pseudomonas aeruginosa [11] was over 64 µg/mL throughout.
